Compound activity as filed in PubChem.
Only some compounds are listed: those with a hit (about 2.7% of all), similar ones and a draw of the others.
PLK1 inh: inhibitors of human PLK1 kinase | recombinant PLK1 kinase, TR-FRET peptide phosphorylation | inhibition, % at 10 µM | 0.53% of 97,000 active | AID 619;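 active means inhibition of 50% or more in the single-concentration screen; inactive means inhibition below 50%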;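 further: 0% = DMSO max control and 100% = H-89 dihydrochloride min control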
Target sequence (P53350 whole entry, looked up): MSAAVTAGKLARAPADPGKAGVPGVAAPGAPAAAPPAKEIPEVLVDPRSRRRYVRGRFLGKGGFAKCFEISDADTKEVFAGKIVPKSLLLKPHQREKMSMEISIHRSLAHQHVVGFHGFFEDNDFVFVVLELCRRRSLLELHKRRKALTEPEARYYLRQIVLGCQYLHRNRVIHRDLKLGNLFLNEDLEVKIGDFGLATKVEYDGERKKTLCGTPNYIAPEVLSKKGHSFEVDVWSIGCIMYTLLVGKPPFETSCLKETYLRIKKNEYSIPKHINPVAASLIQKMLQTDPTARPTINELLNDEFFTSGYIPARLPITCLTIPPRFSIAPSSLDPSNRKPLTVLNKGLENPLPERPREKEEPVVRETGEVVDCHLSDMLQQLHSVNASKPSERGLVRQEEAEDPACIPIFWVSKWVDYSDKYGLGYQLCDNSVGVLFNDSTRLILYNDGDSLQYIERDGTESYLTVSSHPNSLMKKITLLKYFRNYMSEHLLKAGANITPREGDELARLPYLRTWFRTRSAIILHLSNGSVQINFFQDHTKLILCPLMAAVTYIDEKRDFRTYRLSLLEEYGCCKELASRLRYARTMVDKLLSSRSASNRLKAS
PLK1 PBD inh: blocks phosphopeptide binding to human Plk1 polo box domain; P53350; Plk1 PBD phosphopeptide binding, fluorescence polarization; inhibition, %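 (tested at about 20 µM)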; 0.13% of 97,000 active; AID 693; in the data active means inhibition above about 34%, passing the limit was not always enough
PTPN22 inh 2: blocks human PTPN22 phosphatase activity; Q9Y2R2; recombinant LYP catalytic domain, DiFMUP fluorescence; inhibition, % at 2 µM; 0.21% of 96,000 active;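 active means inhibition at 2 µM at or above a set limit, the screen mean plus 3 SD, cut at about 24% in these data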;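 further: 0% = DMSO with enzyme and 100% = enzyme fully blocked by orthovanadate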
HIV Rev-RRE inh: HIV Rev-RRE protein-RNA interaction inhibition; 0.79% of 97,000 active; P05866; Rev peptide-RRE RNA binding, FRET; inhibition, % at 8 µM;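 active means inhibition above the screen-wide mean plus 3 SD, cut at about 35% in these data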;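 further: 0% = median DMSO wells and 100% = median Neomycin B control wells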
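Test system – labelled RRE RNA duplex and labelled Rev peptide · Reagent – labelled Rev peptide · Doses – one concentration, 8 µM nominal · Incubation – 5 + 15 min at 25 °C · Signal – FRET fluorescence readout · Read-out basis – % inhibition of FRET ratio versus controls · Control set – DMSO wells as 0% and neomycin B wells as 100% inhibition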
LYP act: increases human PTPN22 phosphatase activity. Q9Y2R2. recombinant LYP, DiFMUP fluorescence; 0 = plate median, 100 = signal doubled. activation, % at 2 µM. 0.11% of 96,000 active;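 active means activation at 2 µM above a set limit, the mean plus 5 SD, cut at about 37% in these data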
hDAT+cocaine: human DAT dopamine uptake with cocaine, either direction; LLC-PK1 hDAT cells, [14C]-dopamine uptake with cocaine IC80; actives deviate in either direction; Q01959; B-score at 10 µM; AID 449768; 1.3% of 110,000 active;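 active means Z score or B-score, a plate-position-corrected score, falls beyond the plate's 99.7% confidence bounds, in either direction; inactive means both scores lie inside the 99.7% bounds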;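 further: scored against the spread of the other compound wells on the same plate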
* hit, by the source's call; / = no result shown; [ ] = another dose, or the depositor's remark.

SMILES	PLK1 inh	PLK1 PBD inh	PTPN22 inh 2	HIV Rev-RRE inh	LYP act	hDAT+cocaine
CC(=O)c1sc2nc(-c3cccs3)cc(C(F)(F)F)c2c1N	-13	-21	-14	107*[fluorescence artefact?]	11	-0.49
Cc1ccc(C2=Nc3ccccc3NC(C)(c3ccc(C)o3)C2)o1 (stereo not given)	-15	-13	10	11	-7	0.63
CCn1nc(NC(=O)c2ccncc2)c2cc3cc(C)ccc3nc21	-5	-8	2	9	-5	2.2*
CSc1nc2c(c(-c3ccccc3)c1C#N)CCC2	-14	16	7	16	-8	0.014
COC(=O)c1ccc(NC(=O)C23CCC(C)(C(=O)O2)C3(C)C)cc1 (stereo not given)	-3	-1	3	3	1	0.035
N#C/C(=C/c1ccc(N2CCCCC2)o1)c1cccc(F)c1	-34	-160	-12	99*[fluorescence artefact?]	13	-0.0073
COc1ccc(-c2nc(CSCC(=O)N3CCc4ccccc4C3)c(C)o2)cc1OC	/	/	/	/	/	1.9*
CC(C)(CO)Nc1ccc([N+](=O)[O-])cc1[N+](=O)[O-]	-5	-28	5	5	0	-2.6*
O=C(c1cnc2n(c1=O)CCS2)N1CCc2ccccc21	/	/	/	/	/	-1.2
Cc1ccc2nc(NC(=S)NC(=O)c3cccs3)sc2c1	-5	-14	30*	3	-28	-0.73
Cc1ccc(COc2ccsc2-c2n[nH]c(=S)n2C)cc1	-15	12	0	-1	3	0.71
Cc1ccc(-c2noc(CCC(=O)NCc3ccc4c(c3)OCO4)n2)cc1	-10	-30	0	3	1	1.2*
CCC(C)NS(=O)(=O)c1ccc(NS(=O)(=O)c2ccc(F)cc2)cc1 (stereo not given)	-2	7	14	6	-11	0.09
O=C(CCl)Nc1ccc(Oc2cnc3ccccc3n2)cc1	-18	14	7	1	-4	-1.8
O=S(=O)(Nc1nnc(-c2ccccc2)s1)c1ccc(Cl)cc1	-5	12	-10	-3	9	-3*
CC(=O)c1cccc(NC(=O)C2CCCN(S(=O)(=O)c3ccc(F)cc3)C2)c1 (stereo not given)	-12	-11	9	9	-10	0.035
CCOC(=O)Cc1c(C)[nH]c(=S)[nH]c1=O	2	-17	-14	1	12	0.44
O=C(NC1CC2CCCC(C1)N2C(=O)Nc1ccccc1)c1ccncc1 (stereo not given)	-11	7	8	3	-5	-0.81
Cc1ccc(S(=O)(=O)C(C#N)c2nc3ccccc3nc2N2CCCC2)cc1 (stereo not given)	-11	-17	4	77*	-6	-0.23
CCOC(=O)CC(=O)CSc1nc(-c2cccnc2)ccc1C#N	-15	6	3	88*[fluorescence artefact?]	-6	-0.27
COc1ccc(OC)c(NS(=O)(=O)c2ccc(NC(C)=O)cc2)c1	-9	-31	3	5	-1	-0.099
Cc1cc(C)cc(-n2c3nc4ccccc4nc3c3c(=O)n(Cc4ccco4)cnc32)c1	-7	5	38*	2	-36	1.5
CNc1ccc(Br)cc(C(=O)/C=C/c2ccc3c(c2)OCO3)c1=O	23	-20	5	48*	-7	2.1
C#CCNC(=O)C1=C[C@H](c2cn(C(C)=O)c3ccccc23)C[C@H](OCc2ccc(CO)cc2)O1	/	/	/	/	/	-0.081
CCCSc1nnc(-c2c[nH]c3ccccc23)n1C	64*	4	/	6	/	-0.11
SMILES	PLK1 inh	PLK1 PBD inh	PTPN22 inh 2	HIV Rev-RRE inh	LYP act	hDAT+cocaine
COc1cc(OC)c(OC)cc1/C=N/NC(=S)NCC1CCCO1 (stereo not given)	-12	-1	1	-3	-2	0.25
Cn1ccnc1SCc1cn2cc(Br)ccc2n1	-1	-28	-5	9	4	-8.7*
COc1cc(/C=C2\SC(c3ccc(C)cc3)=NC2=O)ccc1O	-2	-45	7	77*[fluorescence artefact?]	-1	0.83
COc1cc(C2C(C#N)=C(N)OC3=C2C(=O)CC(C)(C)C3)c([N+](=O)[O-])cc1OC (stereo not given)	-15	9	-2	49*	6	/
O=C(Cc1ccc(Br)cc1)N1CCN(c2ccccc2O)CC1	-4	22	5	6	-3	1.2
CCOC(=O)C1=C(CN2c3ccccc3CC2C)NC(=O)NC1c1ccccc1 (stereo not given)	-14	5	6	-5	-4	-0.35
CCN1CCN(c2nc3ccccc3nc2C(C#N)S(=O)(=O)c2ccc(C)cc2)CC1 (stereo not given)	-6	3	-1	2	0	/
